In brackets after ≈: the same amount, converted by molar mass.
Legend:
[1] = system: Staphylococcus aureus; test: Antibacterial activity against Staphylococcus aureus ATCC 29213 assessed as bacterial growth inhibition incubated for 18 to 24 hrs by broth microdilution method; type: functional; settings: time 18-24 hrs
Outline: (§1)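 CLSI broth microdilution. Overnight starter cultures (single colony, MHBII, 37 °C, shaking 18–24 h) were diluted by OD600 to 10^6 CFU/mL in MHBII. Two-fold dilutions from […] were made from 10 mg/mL DMSO stocks, then incubated 37 °C for 18-24 h. The MIC was the lowest concentration with no visible growth. Three independent runs, duplicate samples.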

[2] = system: Staphylococcus aureus; test: Synergistic antibacterial activity against Staphylococcus aureus ATCC 29213 assessed as bacterial growth inhibition incubated for 24 hrs in presence of (S)-8''-Bromo-1-ethyl-1'-methyl-2,12''-dioxo-12''H-dispiro[indoline-3,4'-pyrrolidine-2',6''-indolo[2,1-b]quinazoline]-3',3'-dicarbonitrile by checkerboard assay; type: functional
Outline: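 Checkerboard in 96-well plates: two-fold serial dilutions, one agent along abscissa, partner antibiotic along ordinate. Wells received ~10⁵ CFU/mL S. aureus ATCC 29213 in MHBII. Incubation 37 °C, 24 h. ΣFIC = FIC A + FIC B, each FIC being combination MIC divided by MIC alone.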

[3] = system: Acinetobacter baumannii; test: Antibacterial activity against Acinetobacter baumannii BAA-1605 assessed as bacterial growth inhibition incubated for 18 to 24 hrs by broth microdilution method; type: functional; settings: time 18-24 hrs; outline: as §1
[4] = system: Pseudomonas aeruginosa; test: Antibacterial activity against Pseudomonas aeruginosa ATCC 27853 assessed as bacterial growth inhibition incubated for 18 to 24 hrs by broth microdilution method; type: functional; settings: time 18-24 hrs; outline: as §1
[5] = system: Escherichia coli; test: Antibacterial activity against Escherichia coli ATCC 25922 assessed as bacterial growth inhibition incubated for 18 to 24 hrs by broth microdilution method; type: functional; settings: time 18-24 hrs; outline: as §1
[6] = system: Klebsiella pneumoniae; test: Antibacterial activity against Klebsiella pneumoniae BAA 1705 assessed as bacterial growth inhibition incubated for 18 to 24 hrs by broth microdilution method; type: functional; settings: time 18-24 hrs; outline: as §1
[7] = Selectivity ratio of CC50 for African green monkey Vero cells to MIC against Staphylococcus aureus ATCC 29213; type: toxicity, cell-based
[8] = system: Staphylococcus aureus; test: Antibacterial activity against methicillin sensitive Staphylococcus aureus ATCC 29213 assessed as bacterial growth inhibition incubated for 18 to 24 hrs by broth microdilution method; type: functional; settings: time 18-24 hrs
Outline: (§2)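 CLSI broth microdilution in MHBII; overnight starter cultures (single MHA colony, 37 °C, shaking) adjusted by OD600 to 10^6 CFU/mL. Compounds from DMSO stocks (10 mg/mL), two-fold series 64–0.5 mg/L. Incubation 37 °C, 18-24 h. MIC = lowest concentration with no visible growth. Three independent determinations, each in duplicate.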

[9] = system: Staphylococcus aureus; test: Antibacterial activity against methicillin resistant Staphylococcus aureus NRS 119 assessed as bacterial growth inhibition incubated for 18 to 24 hrs by broth microdilution method; type: functional; settings: time 18-24 hrs; outline: as §2
[10] = system: Staphylococcus aureus; test: Antibacterial activity against methicillin resistant Staphylococcus aureus NRS 129 assessed as bacterial growth inhibition incubated for 18 to 24 hrs by broth microdilution method; type: functional; settings: time 18-24 hrs; outline: as §2
[11] = system: Staphylococcus aureus; test: Antibacterial activity against methicillin resistant Staphylococcus aureus NRS 186 assessed as bacterial growth inhibition incubated for 18 to 24 hrs by broth microdilution method; type: functional; settings: time 18-24 hrs; outline: as §2
[12] = system: Staphylococcus aureus; test: Antibacterial activity against methicillin resistant Staphylococcus aureus NRS 191 assessed as bacterial growth inhibition incubated for 18 to 24 hrs by broth microdilution method; type: functional; settings: time 18-24 hrs; outline: as §2
[13] = system: Staphylococcus aureus; test: Antibacterial activity against methicillin resistant Staphylococcus aureus NRS 192 assessed as bacterial growth inhibition incubated for 18 to 24 hrs by broth microdilution method; type: functional; settings: time 18-24 hrs; outline: as §2
[14] = system: Staphylococcus aureus; test: Antibacterial activity against methicillin resistant Staphylococcus aureus NRS 193 assessed as bacterial growth inhibition incubated for 18 to 24 hrs by broth microdilution method; type: functional; settings: time 18-24 hrs; outline: as §2
[15] = system: Staphylococcus aureus; test: Antibacterial activity against methicillin resistant Staphylococcus aureus NRS 194 assessed as bacterial growth inhibition incubated for 18 to 24 hrs by broth microdilution method; type: functional; settings: time 18-24 hrs; outline: as §2
[16] = system: Staphylococcus aureus; test: Antibacterial activity against methicillin resistant Staphylococcus aureus NRS 198 assessed as bacterial growth inhibition incubated for 18 to 24 hrs by broth microdilution method; type: functional; settings: time 18-24 hrs; outline: as §2
[17] = system: Staphylococcus aureus; test: Antibacterial activity against vancomycin resistant Staphylococcus aureus […] 4 assessed as bacterial growth inhibition incubated for 18 to 24 hrs by broth microdilution method; type: functional; settings: time 18-24 hrs; outline: as §2
[18] = system: Staphylococcus aureus; test: Antibacterial activity against vancomycin resistant Staphylococcus aureus […] 12 assessed as bacterial growth inhibition incubated for 18 to 24 hrs by broth microdilution method; type: functional; settings: time 18-24 hrs; outline: as §2
[19] = system: Vero; test: Cytotoxicity against African green monkey Vero cells assessed as cell viability incubated for 72 hrs by MTT assay; type: toxicity, cell-based; settings: chlorocebus sabaeus
Outline: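 MTT assay on Vero cells, ~10^3 cells/well, 37 °C, 5% CO2. Compound was added at 24 h (100-12.5 μg/mL) for 72 h, then MTT for 4 h at 37 °C. Formazan was dissolved in DMSO and read at 540 nm. CC50 was the lowest concentration giving 50% viability loss. Doxorubicin positive control; triplicate.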

[20] = Staphylococcus aureus, ATCC 29213, read-out: MIC

| Molecule | MIC [1, 20] | MIC [2] | MIC [3] | MIC [4] | MIC [5] | MIC [6] | selectivity ratio [7] | MIC [1] | MIC [8] | MIC [9] | MIC [10] | MIC [11] | MIC [12] | MIC [13] | MIC [14] | MIC [15] | MIC [16] | MIC [17] | MIC [18] | Activity [19] |
| --- | --- | --- | --- | --- | --- | --- | --- | --- | --- | --- | --- | --- | --- | --- | --- | --- | --- | --- | --- | --- |
| CC(C)(O/N=C(\C(=O)N[C@@H]1C(=O)N2C(C(=O)[O-])=C(C[n+]3ccccc3)CS[C@H]12)c1csc(N)n1)C(=O)O [CEFTAZIDIME] | 8 µg/mL (≈ 14.6 µM) | 8 µg/mL | – | – | – | – | – | – | – | – | – | – | – | – | – | – | – | – | – | – |
| CCN1C(=O)[C@@]2(CN(C)C3(c4ccccc4-n4c3nc3ccccc3c4=O)C2(C#N)C#N)c2ccccc21 (some centres not stated) | 1 µg/mL (≈ 2.01 µM) | – | > 64 µg/mL | > 64 µg/mL | > 64 µg/mL | > 64 µg/mL | – | – | – | – | – | – | – | – | – | – | – | – | – | – |
| CCN1C(=O)[C@@]2(CN(C)C3(c4cc(I)ccc4-n4c3nc3ccccc3c4=O)C2(C#N)C#N)c2ccccc21 (some centres not stated) | 0.25 µg/mL (≈ 0.4 µM) | – | > 64 µg/mL | > 64 µg/mL | > 64 µg/mL | > 64 µg/mL | – | – | – | – | – | – | – | – | – | – | – | – | – | – |
| CCN1C(=O)[C@]2(c3cc(Cl)ccc31)C(Cc1c[nH]c3ccccc13)NC1(c3cc(Cl)ccc3-n3c1nc1ccccc1c3=O)C2(C#N)C#N (some centres not stated) | 0.25 µg/mL (≈ 0.366 µM) | – | > 64 µg/mL | > 64 µg/mL | > 64 µg/mL | > 64 µg/mL | – | – | – | – | – | – | – | – | – | – | – | – | – | – |
| CCN1C(=O)[C@]2(c3ccccc31)C1CCCN1C1(c3ccccc3-n3c1nc1ccccc1c3=O)C2(C#N)C#N (some centres not stated) | 0.25 µg/mL (≈ 0.477 µM) | – | > 64 µg/mL | > 64 µg/mL | > 64 µg/mL | > 64 µg/mL | – | – | – | – | – | – | – | – | – | – | – | – | – | – |
| CCN1C(=O)[C@]2(c3ccccc31)C(C(=O)NCC(=O)O)NC1(c3cc(Cl)ccc3-n3c1nc1ccccc1c3=O)C2(C#N)C#N (some centres not stated) | 1 µg/mL (≈ 1.61 µM) | – | > 64 µg/mL | > 64 µg/mL | > 64 µg/mL | > 64 µg/mL | 10 | – | – | – | – | – | – | – | – | – | – | – | – | – |
| GENTAMICIN | – | 0.25 µg/mL | – | – | – | – | – | 0.25 µg/mL | – | – | – | – | – | – | – | – | – | – | – | – |
| CCN1C(=O)[C@@]2(CN(C)C3(c4cc(OC)ccc4-n4c3nc3ccccc3c4=O)C2(C#N)C#N)c2ccccc21 (some centres not stated) | 0.125 µg/mL (≈ 0.236 µM) | – | > 64 µg/mL | > 64 µg/mL | > 64 µg/mL | > 64 µg/mL | > 80 | – | 0.5 µg/mL (≈ 0.946 µM) | 0.25 µg/mL (≈ 0.473 µM) | 0.25 µg/mL (≈ 0.473 µM) | 0.5 µg/mL (≈ 0.946 µM) | 0.25 µg/mL (≈ 0.473 µM) | 0.5 µg/mL (≈ 0.946 µM) | 0.5 µg/mL (≈ 0.946 µM) | 0.5 µg/mL (≈ 0.946 µM) | 0.5 µg/mL (≈ 0.946 µM) | 0.5 µg/mL (≈ 0.946 µM) | 8 µg/mL (≈ 15.1 µM) | Non-Toxic |
| CCN1C(=O)[C@@]2(CN(C)C3(c4cc([N+](=O)[O-])ccc4-n4c3nc3ccccc3c4=O)C2(C#N)C#N)c2ccccc21 (some centres not stated) | 0.25 µg/mL (≈ 0.46 µM) | – | > 64 µg/mL | > 64 µg/mL | > 64 µg/mL | > 64 µg/mL | < 10 | – | – | – | – | – | – | – | – | – | – | – | – | – |
| CCN1C(=O)[C@@]2(CN(C)C3(c4cc(Cl)ccc4-n4c3nc3ccccc3c4=O)C2(C#N)C#N)c2ccccc21 (some centres not stated) | 0.125 µg/mL (≈ 0.235 µM) | – | > 64 µg/mL | > 64 µg/mL | > 64 µg/mL | > 64 µg/mL | > 80 | – | 0.25 µg/mL (≈ 0.469 µM) | 0.125 µg/mL (≈ 0.235 µM) | 0.25 µg/mL (≈ 0.469 µM) | 0.125 µg/mL (≈ 0.235 µM) | 0.063 µg/mL (≈ 0.118 µM) | 0.25 µg/mL (≈ 0.469 µM) | 0.25 µg/mL (≈ 0.469 µM) | 0.5 µg/mL (≈ 0.938 µM) | 0.25 µg/mL (≈ 0.469 µM) | 0.25 µg/mL (≈ 0.469 µM) | 0.25 µg/mL (≈ 0.469 µM) | Non-Toxic |

From ChEMBL document CHEMBL5329147, “Synthesis of tryptanthrin appended dispiropyrrolidine oxindoles and their antibacterial evaluation” (RSC Med Chem, 2023)
